# Results reported in ChEMBL document CHEMBL4689842, “EUbOPEN Chemogenomics Library wave 1” (2021).
# System: Fibroblast
# Assay: Multiplex assay against human fibroblast
# Format: toxicity, cell-based
# Procedure, shortened: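 Cells were classed with CellPathfinder machine-learning gating, first as Hoechst high-intensity objects or normal cells, then (normal cells) as healthy, pyknosed or fragmented nuclei, and finally (pyknosed cells) as mitotic or apoptotic. Staining of live cells at seeding used Hoechst33342, BioTracker Green Microtubule Cytoskeleton Dye, MitoTracker Red and Annexin V Alexa Fluor 680, with imaging on a CQ1 microscope at 37°C and 5% CO2 after compound addition. Tubulin, mitochondrial-mass and membrane-permeability phenotypes are per cents of healthy-nucleus cells.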
# [1] = 12 h, 1 µM, compound concentration 1 uM, replicate 1
# [2] = 12 h, 1 µM, compound concentration 1 uM, replicate 2
# [3] = 12 h, 10 µM, compound concentration 10 uM, replicate 1
# [4] = 12 h, 10 µM, compound concentration 10 uM, replicate 2
# [5] = 24 h, 1 µM, compound concentration 1 uM, replicate 1
# [6] = 24 h, 1 µM, compound concentration 1 uM, replicate 2
# [7] = 24 h, 10 µM, compound concentration 10 uM, replicate 1
# [8] = 24 h, 10 µM, compound concentration 10 uM, replicate 2
# [9] = 48 h, 1 µM, compound concentration 1 uM, replicate 1
# [10] = 48 h, 1 µM, compound concentration 1 uM, replicate 2
# [11] = 48 h, 10 µM, compound concentration 10 uM, replicate 1
# [12] = 48 h, 10 µM, compound concentration 10 uM, replicate 2
structure (smiles),measurement,setting,value
CCc1cccc(CC)c1NC(=O)c1nn(C)c2c1CCc1cnc(Nc3ccc(C(=O)NC4CCN(C)CC4)cc3OC(F)(F)F)nc1-2,Population Apoptotic (%),[1],62%
same,Population Fragmented Nuclei (%),[1],22%
same,Population Healthy Nuclei (%),[1],38%
same,Population Hoechst High Intensity Objects (%),[1],7%
same,Population Membrane Permeable-Phenotype (%),[1],24%
same,Population Mitochondria Different-Phenotype (%),[1],7%
same,Population Mitotic Cells (%),[1],37%
same,Population Normal (%),[1],92%
same,Population Pyknosed Nuclei (%),[1],39%
same,Population Tubulin-Different-Phenotype (%),[1],47%
same,Total Cell Count,[1],160
same,Population Apoptotic (%),[2],40%
same,Population Fragmented Nuclei (%),[2],1%
same,Population Healthy Nuclei (%),[2],83%
same,Population Hoechst High Intensity Objects (%),[2],13%
same,Population Membrane Permeable-Phenotype (%),[2],5%
same,Population Mitochondria Different-Phenotype (%),[2],14%
same,Population Mitotic Cells (%),[2],60%
same,Population Normal (%),[2],86%
same,Population Pyknosed Nuclei (%),[2],15%
same,Population Tubulin-Different-Phenotype (%),[2],18%
same,Total Cell Count,[2],51
same,Population Apoptotic (%),[3],61%
same,Population Fragmented Nuclei (%),[3],24%
same,Population Healthy Nuclei (%),[3],51%
same,Population Hoechst High Intensity Objects (%),[3],21%
same,Population Membrane Permeable-Phenotype (%),[3],8%
same,Population Mitochondria Different-Phenotype (%),[3],26%
same,Population Mitotic Cells (%),[3],38%
same,Population Normal (%),[3],78%
same,Population Pyknosed Nuclei (%),[3],23%
same,Population Tubulin-Different-Phenotype (%),[3],60%
same,Total Cell Count,[3],139
same,Population Apoptotic (%),[4],46%
same,Population Fragmented Nuclei (%),[4],12%
same,Population Healthy Nuclei (%),[4],70%
same,Population Hoechst High Intensity Objects (%),[4],5%
same,Population Membrane Permeable-Phenotype (%),[4],15%
same,Population Mitochondria Different-Phenotype (%),[4],98%
same,Population Mitotic Cells (%),[4],53%
same,Population Normal (%),[4],94%
same,Population Pyknosed Nuclei (%),[4],17%
same,Population Tubulin-Different-Phenotype (%),[4],86%
same,Total Cell Count,[4],75
same,Population Apoptotic (%),[5],48%
same,Population Fragmented Nuclei (%),[5],23%
same,Population Healthy Nuclei (%),[5],40%
same,Population Hoechst High Intensity Objects (%),[5],11%
same,Population Membrane Permeable-Phenotype (%),[5],23%
same,Population Mitochondria Different-Phenotype (%),[5],5%
same,Population Mitotic Cells (%),[5],52%
same,Population Normal (%),[5],88%
same,Population Pyknosed Nuclei (%),[5],35%
same,Population Tubulin-Different-Phenotype (%),[5],53%
same,Total Cell Count,[5],157
same,Population Apoptotic (%),[6],37%
same,Population Fragmented Nuclei (%),[6],7%
same,Population Healthy Nuclei (%),[6],81%
same,Population Hoechst High Intensity Objects (%),[6],10%
same,Population Membrane Permeable-Phenotype (%),[6],5%
same,Population Mitochondria Different-Phenotype (%),[6],12%
same,Population Mitotic Cells (%),[6],62%
same,Population Normal (%),[6],89%
same,Population Pyknosed Nuclei (%),[6],11%
same,Population Tubulin-Different-Phenotype (%),[6],19%
same,Total Cell Count,[6],53
same,Population Apoptotic (%),[7],62%
same,Population Fragmented Nuclei (%),[7],25%
same,Population Healthy Nuclei (%),[7],49%
same,Population Hoechst High Intensity Objects (%),[7],30%
same,Population Membrane Permeable-Phenotype (%),[7],16%
same,Population Mitochondria Different-Phenotype (%),[7],40%
same,Population Mitotic Cells (%),[7],37%
same,Population Normal (%),[7],69%
same,Population Pyknosed Nuclei (%),[7],25%
same,Population Tubulin-Different-Phenotype (%),[7],50%
same,Total Cell Count,[7],161
same,Population Apoptotic (%),[8],50%
same,Population Fragmented Nuclei (%),[8],15%
same,Population Healthy Nuclei (%),[8],63%
same,Population Hoechst High Intensity Objects (%),[8],2%
same,Population Membrane Permeable-Phenotype (%),[8],26%
same,Population Mitochondria Different-Phenotype (%),[8],91%
same,Population Mitotic Cells (%),[8],50%
same,Population Normal (%),[8],97%
same,Population Pyknosed Nuclei (%),[8],20%
same,Population Tubulin-Different-Phenotype (%),[8],73%
same,Total Cell Count,[8],77
same,Population Apoptotic (%),[9],67%
same,Population Fragmented Nuclei (%),[9],31%
same,Population Healthy Nuclei (%),[9],45%
same,Population Hoechst High Intensity Objects (%),[9],15%
same,Population Membrane Permeable-Phenotype (%),[9],16%
same,Population Mitochondria Different-Phenotype (%),[9],7%
same,Population Mitotic Cells (%),[9],32%
same,Population Normal (%),[9],84%
same,Population Pyknosed Nuclei (%),[9],23%
same,Population Tubulin-Different-Phenotype (%),[9],40%
same,Total Cell Count,[9],141
same,Population Apoptotic (%),[10],20%
same,Population Fragmented Nuclei (%),[10],38%
same,Population Healthy Nuclei (%),[10],55%
same,Population Hoechst High Intensity Objects (%),[10],11%
same,Population Membrane Permeable-Phenotype (%),[10],10%
same,Population Mitochondria Different-Phenotype (%),[10],4%
same,Population Mitotic Cells (%),[10],80%
same,Population Normal (%),[10],88%
same,Population Pyknosed Nuclei (%),[10],5%
same,Population Tubulin-Different-Phenotype (%),[10],42%
same,Total Cell Count,[10],102
same,Population Apoptotic (%),[11],70%
same,Population Fragmented Nuclei (%),[11],31%
same,Population Healthy Nuclei (%),[11],50%
same,Population Hoechst High Intensity Objects (%),[11],38%
same,Population Membrane Permeable-Phenotype (%),[11],16%
same,Population Mitochondria Different-Phenotype (%),[11],15%
same,Population Mitotic Cells (%),[11],30%
same,Population Normal (%),[11],61%
same,Population Pyknosed Nuclei (%),[11],18%
same,Population Tubulin-Different-Phenotype (%),[11],47%
same,Total Cell Count,[11],172
same,Population Apoptotic (%),[12],25%
same,Population Fragmented Nuclei (%),[12],29%
same,Population Healthy Nuclei (%),[12],67%
same,Population Hoechst High Intensity Objects (%),[12],15%
same,Population Membrane Permeable-Phenotype (%),[12],30%
same,Population Mitochondria Different-Phenotype (%),[12],10%
same,Population Mitotic Cells (%),[12],75%
same,Population Normal (%),[12],84%
same,Population Pyknosed Nuclei (%),[12],2%
same,Population Tubulin-Different-Phenotype (%),[12],43%
same,Total Cell Count,[12],158
O=C(Nc1ccc(-n2nc(-c3cccnc3)cc2C(F)(F)F)cn1)c1ccc(-c2ccccc2)c(F)c1 [BI 2049],Population Apoptotic (%),[1],63%
same,Population Fragmented Nuclei (%),[1],29%
same,Population Healthy Nuclei (%),[1],30%
same,Population Hoechst High Intensity Objects (%),[1],10%
same,Population Membrane Permeable-Phenotype (%),[1],32%
same,Population Mitochondria Different-Phenotype (%),[1],8%
same,Population Mitotic Cells (%),[1],36%
same,Population Normal (%),[1],89%
same,Population Pyknosed Nuclei (%),[1],40%
same,Population Tubulin-Different-Phenotype (%),[1],44%
same,Total Cell Count,[1],92
same,Population Apoptotic (%),[2],50%
same,Population Fragmented Nuclei (%),[2],4%
same,Population Healthy Nuclei (%),[2],85%
same,Population Hoechst High Intensity Objects (%),[2],8%
same,Population Membrane Permeable-Phenotype (%),[2],3%
same,Population Mitochondria Different-Phenotype (%),[2],7%
same,Population Mitotic Cells (%),[2],50%
same,Population Normal (%),[2],91%
same,Population Pyknosed Nuclei (%),[2],9%
same,Total Cell Count,[2],69
same,Population Apoptotic (%),[3],58%
same,Population Fragmented Nuclei (%),[3],11%
same,Population Healthy Nuclei (%),[3],41%
same,Population Hoechst High Intensity Objects (%),[3],9%
same,Population Membrane Permeable-Phenotype (%),[3],22%
same,Population Mitochondria Different-Phenotype (%),[3],22%
same,Population Mitotic Cells (%),[3],41%
same,Population Normal (%),[3],90%
same,Population Pyknosed Nuclei (%),[3],46%
same,Population Tubulin-Different-Phenotype (%),[3],62%
same,Total Cell Count,[3],93
same,Population Apoptotic (%),[4],0%
same,Population Fragmented Nuclei (%),[4],18%
same,Population Healthy Nuclei (%),[4],81%
same,Population Hoechst High Intensity Objects (%),[4],6%
same,Population Membrane Permeable-Phenotype (%),[4],4%
same,Population Mitochondria Different-Phenotype (%),[4],12%
same,Population Mitotic Cells (%),[4],0%
same,Population Normal (%),[4],93%
same,Population Pyknosed Nuclei (%),[4],0%
same,Population Tubulin-Different-Phenotype (%),[4],8%
same,Total Cell Count,[4],65
same,Population Apoptotic (%),[5],61%
same,Population Fragmented Nuclei (%),[5],32%
same,Population Healthy Nuclei (%),[5],36%
same,Population Hoechst High Intensity Objects (%),[5],14%
same,Population Membrane Permeable-Phenotype (%),[5],32%
same,Population Mitochondria Different-Phenotype (%),[5],12%
same,Population Mitotic Cells (%),[5],38%
same,Population Normal (%),[5],85%
same,Population Pyknosed Nuclei (%),[5],30%
same,Population Tubulin-Different-Phenotype (%),[5],58%
same,Total Cell Count,[5],98
same,Population Apoptotic (%),[6],25%
same,Population Fragmented Nuclei (%),[6],7%
same,Population Healthy Nuclei (%),[6],83%
same,Population Hoechst High Intensity Objects (%),[6],7%
same,Population Membrane Permeable-Phenotype (%),[6],4%
same,Population Mitochondria Different-Phenotype (%),[6],9%
same,Population Mitotic Cells (%),[6],75%
same,Population Normal (%),[6],92%
same,Population Pyknosed Nuclei (%),[6],8%
same,Population Tubulin-Different-Phenotype (%),[6],37%
same,Total Cell Count,[6],96
same,Population Apoptotic (%),[7],66%
same,Population Fragmented Nuclei (%),[7],24%
same,Population Healthy Nuclei (%),[7],42%
same,Population Hoechst High Intensity Objects (%),[7],8%
same,Population Membrane Permeable-Phenotype (%),[7],12%
same,Population Mitochondria Different-Phenotype (%),[7],17%
same,Population Mitotic Cells (%),[7],33%
same,Population Normal (%),[7],91%
same,Population Pyknosed Nuclei (%),[7],32%
same,Population Tubulin-Different-Phenotype (%),[7],46%
same,Total Cell Count,[7],99
same,Population Apoptotic (%),[8],0%
same,Population Fragmented Nuclei (%),[8],11%
same,Population Healthy Nuclei (%),[8],84%
same,Population Hoechst High Intensity Objects (%),[8],3%
same,Population Membrane Permeable-Phenotype (%),[8],4%
same,Population Mitochondria Different-Phenotype (%),[8],13%
same,Population Mitotic Cells (%),[8],100%
same,Population Normal (%),[8],96%
same,Population Pyknosed Nuclei (%),[8],3%
same,Population Tubulin-Different-Phenotype (%),[8],10%
same,Total Cell Count,[8],82
same,Population Apoptotic (%),[9],64%
same,Population Fragmented Nuclei (%),[9],26%
same,Population Healthy Nuclei (%),[9],45%
same,Population Hoechst High Intensity Objects (%),[9],9%
same,Population Membrane Permeable-Phenotype (%),[9],40%
same,Population Mitochondria Different-Phenotype (%),[9],2%
same,Population Mitotic Cells (%),[9],36%
same,Population Normal (%),[9],90%
same,Population Pyknosed Nuclei (%),[9],28%
same,Population Tubulin-Different-Phenotype (%),[9],37%
same,Total Cell Count,[9],97
same,Population Apoptotic (%),[10],100%
same,Population Fragmented Nuclei (%),[10],25%
same,Population Healthy Nuclei (%),[10],72%
same,Population Hoechst High Intensity Objects (%),[10],16%
same,Population Membrane Permeable-Phenotype (%),[10],17%
same,Population Mitotic Cells (%),[10],0%
same,Population Normal (%),[10],83%
same,Population Pyknosed Nuclei (%),[10],1%
same,Population Tubulin-Different-Phenotype (%),[10],5%
same,Total Cell Count,[10],66
same,Population Apoptotic (%),[11],72%
same,Population Fragmented Nuclei (%),[11],30%
same,Population Healthy Nuclei (%),[11],50%
same,Population Hoechst High Intensity Objects (%),[11],15%
same,Population Membrane Permeable-Phenotype (%),[11],35%
same,Population Mitochondria Different-Phenotype (%),[11],14%
same,Population Mitotic Cells (%),[11],27%
same,Population Normal (%),[11],84%
same,Population Pyknosed Nuclei (%),[11],18%
same,Population Tubulin-Different-Phenotype (%),[11],64%
same,Total Cell Count,[11],113
same,Population Apoptotic (%),[12],100%
same,Population Fragmented Nuclei (%),[12],14%
same,Population Healthy Nuclei (%),[12],85%
same,Population Hoechst High Intensity Objects (%),[12],9%
same,Population Membrane Permeable-Phenotype (%),[12],15%
same,Population Mitochondria Different-Phenotype (%),[12],1%
same,Population Mitotic Cells (%),[12],0%
same,Population Normal (%),[12],90%
same,Population Pyknosed Nuclei (%),[12],0%
same,Population Tubulin-Different-Phenotype (%),[12],35%
same,Total Cell Count,[12],140
